# Published values collected from several papers.
# Compare with care: the assays were run in different laboratories.
Compound,organism,assay,test system,conditions,endpoint,value
N#CC(=Cc1cn(-c2ccccc2)nc1-c1ccccc1)C1=NC(=O)CS1,Klebsiella pneumoniae,"microbial growth, well diffusion",,100000 µg/mL,inhibition zone,27 mm
O=C(O)c1cccnc1,Cryptosporidium parvum,"parasite growth, imaging",HCT-8,"1 mM, 24 h, intracellular",activity vs control,90.3%
O=C1NC(=S)N/C1=C\c1c2ccccc2c(-c2ccc(N(c3ccccc3)c3ccccc3)cc2)c2ccccc12,Streptococcus pneumoniae,"microbial growth, broth dilution",ATCC49619,,MIC,> 1000 µg/mL
Cc1c(NC(=O)CC2=NC(=O)CS2)c(=O)n(-c2ccccc2)n1C,Klebsiella pneumoniae,"microbial growth, well diffusion",,100000 µg/mL,inhibition zone,25 mm
Cc1ncc(CO)c(C(=O)O)c1O,Cryptosporidium parvum,"parasite growth, imaging",HCT-8,"1 mM, 24 h, intracellular",activity vs control,105%
O=C1C=C(OCc2cn(-c3ccccc3)nn2)C(=O)c2ccccc21,Klebsiella pneumoniae,"microbial growth, broth dilution",ATCC700603,,IC50,223 µg/mL
O=C1NC(=S)S/C1=C\c1c2ccccc2c(-c2ccc(N(c3ccccc3)c3ccccc3)cc2)c2ccccc12,Streptococcus pneumoniae,"microbial killing, broth dilution",ATCC49619,,MBC,> 1000 µg/mL
N#CC(=Cc1ccccc1O)C1=NC(=O)C(=Cc2cn(-c3ccccc3)nc2-c2ccccc2)S1,Klebsiella pneumoniae,"microbial growth, well diffusion",,100000 µg/mL,inhibition zone,26 mm
Cc1ccc(C(C)C)cc1OS(=O)(=O)c1ccccc1,Klebsiella pneumoniae,"microbial growth, broth dilution",ATCC700603,,IC50,117 µg/mL
CC(C)(NC(=O)c1cc2c(F)cc(F)cc2[nH]1)c1cn(Cc2cccc(Cl)c2)nn1,Cryptosporidium parvum,"parasite growth, imaging",HCT-8,"11 µM, 72 h, intracellular",inhibition,~30%
O=C(O)CN1C(=O)/C(=C/c2ccc(-c3ccc(N(c4ccccc4)c4ccccc4)cc3)cc2)SC1=S,Streptococcus pneumoniae,"microbial growth, broth dilution",ATCC49619,,MIC,15.6 µg/mL
CC(C)(NC(=O)c1cc2c(Cl)cc(Cl)cc2[nH]1)c1cn(Cc2ccccc2)nn1,Cryptosporidium parvum,"parasite growth, imaging",HCT-8,"11 µM, 72 h, intracellular",inhibition,> 60%
NCCCCC(=O)O,Cryptosporidium parvum,"parasite growth, imaging",HCT-8,"1 mM, 24 h, intracellular",activity vs control,102%
O=C1NC(=S)S/C1=C\c1ccc(-c2ccc(N(c3ccccc3)c3ccccc3)cc2)c2ccccc12,Streptococcus pneumoniae,"microbial killing, broth dilution",ATCC49619,,MBC,> 1000 µg/mL
Cc1ccc(C(C)C)cc1OCc1cn(-c2ccc(C(=O)O)cc2)nn1,Klebsiella pneumoniae,"microbial growth, broth dilution",ATCC700603,,IC50,261 µg/mL
CN(C)CC(=O)O,Cryptosporidium parvum,"parasite growth, imaging",HCT-8,"1 mM, 24 h, intracellular",activity vs control,105%
Cc1ccc(C(C)C)cc1OCc1cn(-c2ccc(S(N)(=O)=O)cc2)nn1,Klebsiella pneumoniae,"microbial growth, broth dilution",ATCC700603,,IC50,602 µg/mL
Nc1nc2nc[nH]c2c(=O)[nH]1,Cryptosporidium parvum,"parasite growth, imaging",HCT-8,"1 mM, 24 h, intracellular",activity vs control,106%
c1ccc(-n2cc(COc3cccc4cccnc34)nn2)cc1,Klebsiella pneumoniae,"microbial growth, broth dilution",ATCC700603,,IC50,401 µg/mL
Cc1c(NN=C2SC(C(C#N)=Cc3ccccc3)=NC2=O)c(=O)n(-c2ccccc2)n1C,Klebsiella pneumoniae,"microbial growth, well diffusion",,100000 µg/mL,inhibition zone,14 mm
Cc1ccc(C(C)C)cc1O,Klebsiella pneumoniae,"microbial growth, broth dilution",ATCC700603,,IC50,61.9 µg/mL
O=c1[nH]cnc2nc[nH]c12,Cryptosporidium parvum,"parasite growth, imaging",HCT-8,"1 mM, 24 h, intracellular",activity vs control,106%
CCCCS(=O)(=O)Oc1cc(C(C)C)ccc1C,Klebsiella pneumoniae,"microbial growth, broth dilution",ATCC700603,,IC50,95.5 µg/mL
Nc1cc[nH]c(=O)n1,Cryptosporidium parvum,"parasite growth, imaging",HCT-8,"1 mM, 24 h, intracellular",activity vs control,99.2%
Cc1ccc(S(=O)(=O)Oc2cccc3cccnc23)cc1,Klebsiella pneumoniae,"microbial growth, broth dilution",ATCC700603,,IC50,122 µg/mL
O=C(O)CN1C(=O)/C(=C/c2c3ccccc3c(-c3ccc(N(c4ccccc4)c4ccccc4)cc3)c3ccccc23)SC1=S,Streptococcus pneumoniae,"microbial killing, broth dilution",ATCC49619,,MBC,> 1000 µg/mL
